ChEMBL document CHEMBL1128557, “Synthesis, antitumor activity, and chemical properties of silaplatin and related platinum (II) and platinum (IV) complexes derived from beta-silyl amines” (J Med Chem, 1995)

Assays:
[1] = test system: Tumor Cell line; assay: Evaluated in vitro for the log10 molecular concentration that caused 50 % inhibition of tumor growth of 60 human tumor cell lines; assay type: functional, cell-based
How it was run: (§1)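 Cells preincubated 24 h, then exposed to the agent at five 10-fold dilutions (0.01–100 μM for the platinum complexes) for 48 h. Cells fixed in situ and stained; solubilized stain read spectrophotometrically. Panel of leukemia, non-small-cell lung, ovarian and renal lines. Log GI50 or TGI taken per cell line in one experiment, then averaged across lines.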

[2] = test system: Tumor Cell line; assay: Evaluated in vitro for the log10 molecular concentration that caused […] tumor growth of 60 human tumor cell lines.; assay type: functional, cell-based; how it was run: as §1
[3] = test system: Tumor Cell line; assay: The compound was evaluated in vitro for the log10 molecular concentration that caused 50 % of 60 human tumor cell line kills; assay type: ADME, cell-based
How it was run: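 Human tumor cell lines (leukemia, non-small-cell lung, ovarian, renal) were preincubated 24 h. Platinum complexes were then added as five 10-fold dilutions, 0.01–100 μM, for 48 h, followed by in situ fixation and staining, with solubilized stain read spectrophotometrically. Log LC50 (50% cell kill) was averaged across cell lines within one experiment.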

Substance | GI50 [1] [µM] | TGI [2] [µM] | Log LC50 [3]
[Bis(aminomethyl)diethylsilane]tetrachloroplatinum(IV) | 3.02 | 46.8 | 
CISPLATIN |  |  | > -3.35
CARBOPLATIN | 107 | 214 | 
cis-Bis[[(trimethylsilyl)methyl]amino]tetrachloroplatinum(IV) |  |  | > -4.06

Further lines, with some results ahead:

GI50 [1] [µM] | Substance | TGI [2] [µM] | Log LC50 [3]
6.17 | [Bis(aminomethyl)ethylmethylsilane]tetrachloroplatinum(IV) | 39.8 | 
25.7 | [Bis(aminomethyl)tetramethylenesilane]dichloropaltinum(II) | 89.1 | 
